Here are results for eleven compounds from ChEMBL document CHEMBL1149661, “Synthesis, biological evaluation, and molecular modeling of 3,5-substituted-N1-phenyl-N4,N4-di-n-butylsulfanilamides as antikinetoplastid antimicrotubule agents” (Bioorg Med Chem, 2007).

The nature of series [1]: Inhibition of Leishmania tarentolae tubulin assembly. In a few lines:
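Purified Leishmania tarentolae tubulin, 1.5 mg/mL, polymerized with or without compound. Assembly read as the absorbance change at 351 nm after 20 min at 30 °C, compared with untreated controls. Assembly kinetics were also followed over time. IC50 is the mean ± SD of at least three independent experiments.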

For the next series, the target named is Tubulin (Sus scrofa, UniProt P02554+P02550). The series is described as follows: Inhibition of porcine tubulin assembly. Type of series: protein assay. In a few lines: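 Purified porcine brain tubulin at a final 2 mg/mL (raised from 1.5 mg/mL to make control assembly more reproducible). Polymerization read as the absorbance change at 351 nm after 20 min at 30 °C relative to controls. IC50 is the mean ± SD of at least three independent experiments.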

The target in the next series is Tubulin (Sus scrofa) (UniProt P02554+P02550). The experiment in a line: Inhibition of porcine tubulin assembly at 100 uM. Type of series: protein assay. In a few lines: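 Porcine brain tubulin at a final 2 mg/mL, assembled with compound at a single 100 μM. Inhibition taken from the absorbance change at 351 nm after 20 min at 30 °C, relative to controls without compound.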

For another series, the system named is Leishmania donovani. The experiment in a line: Growth inhibition against Leishmania donovani. Type of series: functional, organism-based.
The subject of series [2] is Trypanosoma brucei brucei. The experiment in a line: Growth inhibition against Trypanosoma brucei brucei. The class given is functional, organism-based.
The nature of series [3]: Toxicity against monkey Vero cells. The class given is cell-based. The settings on record: Chlorocebus sabaeus (monkey).

Sequence of Tubulin (Sus scrofa) (P02550 whole entry, looked up): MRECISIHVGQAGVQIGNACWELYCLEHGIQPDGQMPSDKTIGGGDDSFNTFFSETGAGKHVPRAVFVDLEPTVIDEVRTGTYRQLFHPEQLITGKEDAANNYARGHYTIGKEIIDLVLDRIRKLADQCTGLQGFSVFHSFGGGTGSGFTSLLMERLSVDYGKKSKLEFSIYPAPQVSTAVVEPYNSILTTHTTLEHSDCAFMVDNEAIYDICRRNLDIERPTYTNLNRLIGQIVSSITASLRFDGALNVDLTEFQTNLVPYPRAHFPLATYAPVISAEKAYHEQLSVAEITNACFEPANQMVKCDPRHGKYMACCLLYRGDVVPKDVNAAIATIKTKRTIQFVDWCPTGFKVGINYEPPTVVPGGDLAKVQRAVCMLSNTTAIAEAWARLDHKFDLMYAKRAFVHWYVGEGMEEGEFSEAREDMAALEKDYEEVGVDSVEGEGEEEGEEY
Sequence of Tubulin (Sus scrofa) (P02554 whole entry, looked up): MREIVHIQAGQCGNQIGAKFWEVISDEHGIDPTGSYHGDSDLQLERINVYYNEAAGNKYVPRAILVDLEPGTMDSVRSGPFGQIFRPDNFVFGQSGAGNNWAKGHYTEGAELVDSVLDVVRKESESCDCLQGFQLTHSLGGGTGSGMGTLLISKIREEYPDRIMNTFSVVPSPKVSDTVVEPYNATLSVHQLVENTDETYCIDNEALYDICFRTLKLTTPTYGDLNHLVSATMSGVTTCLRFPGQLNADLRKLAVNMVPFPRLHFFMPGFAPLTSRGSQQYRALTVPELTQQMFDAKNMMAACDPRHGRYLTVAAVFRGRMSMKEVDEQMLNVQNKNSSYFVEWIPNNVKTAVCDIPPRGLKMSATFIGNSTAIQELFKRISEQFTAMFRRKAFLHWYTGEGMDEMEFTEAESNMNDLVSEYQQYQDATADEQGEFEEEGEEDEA

For the compound `CCCCN(CCCC)c1c(N)cc(S(=O)(=O)Nc2ccccc2)cc1N`, the IC50 – broadly, the midpoint of a concentration-inhibition curve – in series [1] is > 100 µM; against Tubulin, > 50 µM; in the series on Leishmania donovani it was 12 µM; in series [2] it was 4 µM; in series [3], 27 µM. Further, the inhibition – broadly, the percentage by which the read-out fell short of the control – against Tubulin (Sus scrofa) worked out at 50%.

Take `CCCCN(CCCC)c1c(C(=O)OC)cc(S(=O)(=O)Nc2ccccc2)cc1C(=O)OC`: the IC50 is > 100 µM in series [1], > 50 µM with Leishmania donovani and > 50 µM in series [2].

On to `CCCCN(CCCC)c1c([N+](=O)[O-])cc(S(=O)(=O)Nc2ccccc2)cc1[N+](=O)[O-]`, for which the IC50 in series [1] is 7.4 µM; against Tubulin, > 40 µM; with Leishmania donovani, 2.3 µM; in series [2], 0.18 µM; in series [3] it was 9.7 µM.

For `CCCCN(CCCC)c1c(C(=O)O)cc(S(=O)(=O)Nc2ccccc2)cc1C(=O)O`, the figures for the IC50 (in series [1]; with Leishmania donovani; in series [2]) were > 100 µM, > 50 µM and > 50 µM, respectively.

`CCCCN(CCCC)c1c(C#N)cc(S(=O)(=O)Nc2ccccc2)cc1C#N`: the IC50 in series [1] is 6.6 µM; on Tubulin it was > 50 µM; with Leishmania donovani it was 4.4 µM; in series [2], 0.26 µM; in series [3] it was 16 µM.

The compound `COc1cc([C@@H]2c3cc4c(cc3[C@H](O)[C@H]3COC(=O)[C@H]23)OCO4)cc(OC)c1OC` [PODOFILOX] had an IC50 in series [3] of 0.016 µM.

Regarding `N=C(N)c1ccc(OCCCCCOc2ccc(C(=N)N)cc2)cc1` [PENTAMIDINE], the midpoint of inhibition in the series with Leishmania donovani, the IC50, lay at 2.3 µM.

As to `CCCCN(CCCC)c1c(C(C)=O)cc(S(=O)(=O)Nc2ccccc2)cc1C(C)=O`, the IC50 in series [1] was > 100 µM; against Tubulin, > 100 µM; in the series on Leishmania donovani, 30 µM; in series [2] it was 1.6 µM; in series [3], 26 µM.

`CCCCN(CCCC)c1c(Cl)cc(S(=O)(=O)Nc2ccccc2)cc1Cl`: the IC50 in series [1] was 9.1 µM; on Tubulin it was > 50 µM; with Leishmania donovani it was 11 µM; in series [2], 1.6 µM; in series [3] it was 19 µM.

Take `Cc1ccc(C(=O)Nc2ccc(S(=O)(=O)O)c3cc(S(=O)(=O)O)cc(S(=O)(=O)O)c23)cc1NC(=O)c1cccc(NC(=O)Nc2cccc(C(=O)Nc3cc(C(=O)Nc4ccc(S(=O)(=O)O)c5cc(S(=O)(=O)O)cc(S(=O)(=O)O)c45)ccc3C)c2)c1` [SURAMIN]: in series [2], the IC50 stood at 0.077 µM.

On to `CCCCN(CCCC)c1c(C(N)=O)cc(S(=O)(=O)Nc2ccccc2)cc1C(N)=O`, for which the IC50 in series [1] was > 100 µM; with Leishmania donovani it was > 50 µM; in series [2], > 50 µM.
